Source: ChEMBL document CHEMBL4406830, “Galloyl esters of trans-stilbenes are inhibitors of FASN with anticancer activity on non-small cell lung cancer cells” (Eur J Med Chem, 2019)
Values after ≈ are worked out from the molar mass of the structure shown. Active and inactive are the calls of the source. The calls are words filed in the database; no cut-off is given here.

Legend:
[1] = Kinetic solubility of the compound in universal buffer at pH 7.4 measured at 25 degC after 24 hrs by UV/Visible spectroscopic analysis; type: physicochemical; settings: read-out: Kinetic_solubility
[2] = molecular target: Fatty acid synthase (Homo sapiens) (UniProt P49327); experiment: Inhibition of full length human FASN transfected in HeLa cell lysates at 10 uM using acetyl Co-A/malonyl Co-A as substrate preincubated with enzyme for 2 hrs followed by substrate addition measured after 10 mins in presence of NADPH by microplate reader analysis; type: subcellular; settings: Lysate
In short: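 Human FASN was made by in vitro translation from a FASN plasmid. Lysate was diluted 3:7 in 100 mM potassium phosphate, pH 6.5, 1 mM EDTA. It was preincubated with compound (10 µM final) for 2 h at 37 °C. Buffer containing acetyl-CoA (55 µM) and NADPH (330 µM) was added, then the reaction was started with malonyl-CoA (500 µM stock). A340 was read at 0 and 10 min; triplicates.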

Sequence of Fatty acid synthase (Homo sapiens) (P49327 whole entry, looked up): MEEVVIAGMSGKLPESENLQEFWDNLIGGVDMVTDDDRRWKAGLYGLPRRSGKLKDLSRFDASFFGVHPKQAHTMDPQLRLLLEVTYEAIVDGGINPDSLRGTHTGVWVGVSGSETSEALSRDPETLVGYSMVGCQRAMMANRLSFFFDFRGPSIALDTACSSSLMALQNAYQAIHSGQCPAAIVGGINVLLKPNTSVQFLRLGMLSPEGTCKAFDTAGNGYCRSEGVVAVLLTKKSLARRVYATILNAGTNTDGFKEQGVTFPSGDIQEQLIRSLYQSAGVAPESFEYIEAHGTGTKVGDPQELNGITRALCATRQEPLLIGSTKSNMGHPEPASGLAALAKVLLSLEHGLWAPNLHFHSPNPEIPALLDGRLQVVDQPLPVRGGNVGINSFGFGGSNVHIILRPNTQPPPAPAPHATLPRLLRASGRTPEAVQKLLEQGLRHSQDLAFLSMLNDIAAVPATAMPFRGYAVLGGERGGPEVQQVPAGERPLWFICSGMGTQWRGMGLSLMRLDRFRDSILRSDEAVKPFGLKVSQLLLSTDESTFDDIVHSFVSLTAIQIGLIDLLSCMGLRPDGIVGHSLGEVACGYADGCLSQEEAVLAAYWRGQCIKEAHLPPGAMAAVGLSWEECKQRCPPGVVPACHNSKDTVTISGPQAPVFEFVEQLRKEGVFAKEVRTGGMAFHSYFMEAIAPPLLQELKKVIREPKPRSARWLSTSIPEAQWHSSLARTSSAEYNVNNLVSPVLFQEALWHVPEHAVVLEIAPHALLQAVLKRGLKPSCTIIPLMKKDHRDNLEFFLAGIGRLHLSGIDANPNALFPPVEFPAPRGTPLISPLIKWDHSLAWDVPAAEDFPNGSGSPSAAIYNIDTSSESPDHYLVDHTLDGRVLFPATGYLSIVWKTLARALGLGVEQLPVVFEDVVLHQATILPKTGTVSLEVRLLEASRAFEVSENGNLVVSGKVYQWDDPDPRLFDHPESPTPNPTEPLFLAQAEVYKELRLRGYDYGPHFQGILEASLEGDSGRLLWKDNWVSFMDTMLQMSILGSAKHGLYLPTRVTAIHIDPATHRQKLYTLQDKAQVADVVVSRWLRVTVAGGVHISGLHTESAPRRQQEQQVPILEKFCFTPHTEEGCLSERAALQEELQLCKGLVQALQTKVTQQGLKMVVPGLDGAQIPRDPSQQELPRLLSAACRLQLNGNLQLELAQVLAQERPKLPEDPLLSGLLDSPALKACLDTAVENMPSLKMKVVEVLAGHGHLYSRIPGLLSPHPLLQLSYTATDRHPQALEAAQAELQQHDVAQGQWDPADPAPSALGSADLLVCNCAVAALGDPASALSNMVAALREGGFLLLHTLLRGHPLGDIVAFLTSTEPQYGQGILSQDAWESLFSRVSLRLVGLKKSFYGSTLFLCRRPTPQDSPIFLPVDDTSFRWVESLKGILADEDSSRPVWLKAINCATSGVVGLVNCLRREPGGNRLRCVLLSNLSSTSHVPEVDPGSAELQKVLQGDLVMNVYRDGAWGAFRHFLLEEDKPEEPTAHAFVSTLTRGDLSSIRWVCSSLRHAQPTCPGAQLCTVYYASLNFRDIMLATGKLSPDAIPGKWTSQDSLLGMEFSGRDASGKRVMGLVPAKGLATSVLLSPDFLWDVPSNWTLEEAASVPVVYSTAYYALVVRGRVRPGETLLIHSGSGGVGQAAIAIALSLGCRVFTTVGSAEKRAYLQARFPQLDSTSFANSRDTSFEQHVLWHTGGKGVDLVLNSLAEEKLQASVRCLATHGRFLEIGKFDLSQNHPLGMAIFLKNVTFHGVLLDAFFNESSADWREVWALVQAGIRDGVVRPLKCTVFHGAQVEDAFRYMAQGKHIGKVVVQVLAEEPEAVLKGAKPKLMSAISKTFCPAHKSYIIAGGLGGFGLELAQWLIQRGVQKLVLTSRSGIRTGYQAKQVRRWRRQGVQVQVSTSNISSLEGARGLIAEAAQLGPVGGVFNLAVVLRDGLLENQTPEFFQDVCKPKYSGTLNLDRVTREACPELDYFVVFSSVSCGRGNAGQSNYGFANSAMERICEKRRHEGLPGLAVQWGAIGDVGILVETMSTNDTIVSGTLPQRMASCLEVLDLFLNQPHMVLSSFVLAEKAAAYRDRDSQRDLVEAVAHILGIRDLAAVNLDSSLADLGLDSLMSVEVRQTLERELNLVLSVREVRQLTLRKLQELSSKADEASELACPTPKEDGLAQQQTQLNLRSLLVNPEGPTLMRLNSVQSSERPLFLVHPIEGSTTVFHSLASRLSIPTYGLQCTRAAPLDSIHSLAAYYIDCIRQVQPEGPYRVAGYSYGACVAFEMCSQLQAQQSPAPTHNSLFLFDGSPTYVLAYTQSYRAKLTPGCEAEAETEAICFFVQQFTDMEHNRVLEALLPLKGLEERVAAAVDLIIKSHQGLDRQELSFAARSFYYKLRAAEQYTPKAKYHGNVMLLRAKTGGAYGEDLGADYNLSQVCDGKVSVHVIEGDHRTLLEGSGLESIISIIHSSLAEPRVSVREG

| solubility kinetic at 24 h [1] | inhibition [2] | SMILES |
| --- | --- | --- |
| 2.5 µM (≈ 1.29 µg/mL) | Active | O=C(Oc1ccc(/C=C/c2ccc(OC(=O)c3cc(O)c(O)c(O)c3)cc2)cc1)c1cc(O)c(O)c(O)c1 |
| 6 µM (≈ 3.1 µg/mL) | Active | O=C(Oc1ccc(/C=C/c2cccc(OC(=O)c3cc(O)c(O)c(O)c3)c2)cc1)c1cc(O)c(O)c(O)c1 |
